Published values of several laboratories.
Compare with care: the assays were run in different laboratories.
Target: Serine/threonine-protein kinase haspin (HASPIN, Homo sapiens, UniProt Q8TF76)
One construct used (Q8TF76 1-798): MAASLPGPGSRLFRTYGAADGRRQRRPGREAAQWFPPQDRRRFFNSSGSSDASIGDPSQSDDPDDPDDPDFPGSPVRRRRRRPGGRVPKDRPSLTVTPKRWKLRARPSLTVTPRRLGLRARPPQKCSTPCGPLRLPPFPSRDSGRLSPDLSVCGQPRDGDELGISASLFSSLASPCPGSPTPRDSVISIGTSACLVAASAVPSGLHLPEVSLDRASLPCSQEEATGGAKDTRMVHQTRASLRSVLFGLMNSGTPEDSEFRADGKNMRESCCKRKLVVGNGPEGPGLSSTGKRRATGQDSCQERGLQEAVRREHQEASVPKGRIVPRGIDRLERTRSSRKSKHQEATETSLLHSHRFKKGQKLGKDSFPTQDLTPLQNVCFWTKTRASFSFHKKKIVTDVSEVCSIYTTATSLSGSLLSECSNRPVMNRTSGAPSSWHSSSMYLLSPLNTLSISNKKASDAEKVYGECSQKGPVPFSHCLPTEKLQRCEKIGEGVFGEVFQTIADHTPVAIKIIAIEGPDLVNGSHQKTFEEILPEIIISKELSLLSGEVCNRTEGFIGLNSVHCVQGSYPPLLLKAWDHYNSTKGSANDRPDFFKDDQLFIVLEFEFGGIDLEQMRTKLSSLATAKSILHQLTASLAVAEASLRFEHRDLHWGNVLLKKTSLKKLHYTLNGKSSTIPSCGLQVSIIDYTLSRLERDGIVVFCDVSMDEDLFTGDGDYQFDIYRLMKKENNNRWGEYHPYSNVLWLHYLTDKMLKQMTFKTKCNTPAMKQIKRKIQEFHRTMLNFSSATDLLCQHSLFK

NS(=O)(=O)c1cc(NC(=O)Cc2ccccc2)ccc1Oc1cccc(Cl)c1
remaining binding (cell-free assay, competition with immobilised ligand; 1 µM): 100%

COc1ncc2cc3ccccc3nc2c1C#N
remaining binding (cell-free assay, competition with immobilised ligand; 5 µM): 51%

CN(C)c1ncc(F)c(-c2cnn3ncccc23)n1
remaining binding (binding; 1 µM): 37%

Cn1nc(C(F)(F)F)cc1-c1cnc(N2CCc3cc(S(=O)(=O)Nc4c(F)cc(Cl)cc4F)cc(N4CCCC4=O)c32)nc1
remaining binding (cell-free assay, competition with immobilised ligand; 1 µM): 68%

C[C@H]1CCN(c2nccc(-c3cnn4ncccc34)n2)C1
remaining binding (binding; 1 µM): 2.1%

C[C@H](NC(=O)c1cnc2n1[C@](C)(Cc1ccc(C#N)cc1)C(=O)N2c1cc(Cl)c(F)c(Cl)c1)C(=O)NC1(c2ccccn2)CC1
remaining binding (cell-free assay, competition with immobilised ligand; 1 µM): 100%

C[C@@H](c1ccc(-n2cnc3c(N)ncnc32)cc1)N1CCc2nn(C)c(Cc3ccccc3)c2C1=O
remaining binding (binding, competition with immobilised ligand; 0.1 µM): 79%

COc1cnc(Nc2cccc(S(N)(=O)=O)c2)nc1N1CCN(c2ccccc2)C(=O)C1
remaining binding (binding, competition with immobilised ligand; 1 µM): 89%

CN(C)c1nccc(-c2cnc3ncccn23)n1
remaining binding (binding; 1 µM): 2.8%

CCS(=O)(=O)c1cc2cc(C[C@@](O)(CC(C)(C)c3ccc(F)cc3C(N)=O)C(F)(F)F)[nH]c2cn1
remaining binding (cell-free assay, competition with immobilised ligand; 1 µM): 80%

Cc1cnc(Nc2ccc(C(=O)N3CCC(N4CCCC4)CC3)cc2)nc1-c1cc2ccccc2s1
remaining binding (binding, competition with immobilised ligand; 1 µM): 83%

COc1ccc2cc(OCC3(C(=O)O)CN(C(=O)c4ccc(F)cc4)C3)ccc2c1
remaining binding (cell-free assay, competition with immobilised ligand; 1 µM): 100%

O=C(NCC1CCOCC1)c1n[nH]cc1NC(=O)c1c(F)cccc1F
remaining binding (binding, competition with immobilised ligand; 1 µM): 88%

Cc1cc(NC(=O)c2cccc(S(F)(F)(F)(F)F)c2)cc(-n2ccn3nc(-c4cccnc4)cc23)c1
remaining binding (cell-free assay, competition with immobilised ligand; 1 µM): 70.9%

CN(CCCC(F)(F)F)c1nccc(-c2cnn3ncccc23)n1
remaining binding (binding; 1 µM): 11%

O=C(Nc1cnc(Oc2ccc(F)cc2)nc1)N1CCc2ncccc2[C@@H]1c1ccc(F)cc1
remaining binding (cell-free assay, competition with immobilised ligand; 1 µM): 93%

N[C@@H]1CCN(c2nccc(-c3cnn4ncccc34)n2)C1
remaining binding (binding; 1 µM): 2.5%

C=CC(=O)N1CCC(C(=O)NCC(=O)N2CCN(c3nc(-c4cnc(N)nc4C(F)F)nc(N4CCOCC4)n3)CC2)CC1
remaining binding (binding, competition with immobilised ligand; 1 µM): 75%

O=C(NCCCN1CCOCC1)c1ccc(Nc2ncc(Cl)c(-c3ccc(Cl)s3)n2)cc1
remaining binding (binding, competition with immobilised ligand; 1 µM): 51%

F[C@@H]1CCN(c2nccc(-c3cnn4ncccc34)n2)C1
remaining binding (binding; 1 µM): 15%

O=C(c1ccc(Nc2nccc(-c3cc4ccccc4s3)n2)cc1)N1CCC(N2CCCC2)CC1
remaining binding (binding, competition with immobilised ligand; 1 µM): 64%

CNC(=O)[C@@H]1CC[C@@H](n2c(-c3ccc4cnccc4c3)nc3ccc(C(=O)NCc4cccc(C(N)=O)c4)cc32)C1
remaining binding (binding, competition with immobilised ligand; 1 µM): 99%
